# SENP8 block-1: blocks human SENP8 cleavage of Nedd8 substrate; Q96LD8; inhibition, % at 20 µM; AID 602440; 0.64% of 360,000 active; recombinant SENP8, Nedd8 substrate fluorescence; in the data active = inhibition mostly above about 40%, no sharp cut-off; inactive = mostly below about 27%
# SENP1 inh: inhibitors of human SENP1 SUMO protease catalytic domain | recombinant SENP1 catalytic domain, CyPet-SUMO1-YPet FRET cleavage | inhibition, % at 10 µM | 0.21% of 360,000 active | AID 624204;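 active = inhibition at least 30% at 10 µM, raw YFP signal under a set limit, fluorescence ratio 0.5 to 1.5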;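 note: 0% = enzyme with DMSO and 100% = no enzyme wells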
#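 system = hSENP1 catalytic domain, recombinant | reagent = SFCypet-SUMO1-SFYpet substrate at 25 nM | doses = one dose per compound, 10 µM, 0.5% DMSO | incubation = enzyme reaction for 50 min at room temperature, dark | measured by = FRET, CFP and YFP emission | controls = no-enzyme low, enzyme-DMSO high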
# SENP7 block: inhibitors of human SENP7 protease; Q9BQF6; recombinant SENP7, Z-RLRGG-aminoluciferin luminescence, 40 min; inhibition, % at 5 µM; 1.5% of 330,000 active;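 active = inhibition above about 50% at the single test dose, limit read from the data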;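 note: plate controls were DMSO with enzyme for no effect and no enzyme buffer wells for full effect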
# SENP6 block: SENP6 protease inhibition; Q9GZR1; Recombinant SENP6 catalytic domain, aminoluciferin luminescence; inhibition, % at 10 µM; 1.8% of 330,000 active; AID 2599;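 active = inhibition above about 50% at the single tested dose, limit read from the data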;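 note: plate controls were DMSO wells with enzyme for no effect and DMSO wells lacking enzyme for full effect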
# Target sequence (Q9GZR1 628-1112 limits assumed): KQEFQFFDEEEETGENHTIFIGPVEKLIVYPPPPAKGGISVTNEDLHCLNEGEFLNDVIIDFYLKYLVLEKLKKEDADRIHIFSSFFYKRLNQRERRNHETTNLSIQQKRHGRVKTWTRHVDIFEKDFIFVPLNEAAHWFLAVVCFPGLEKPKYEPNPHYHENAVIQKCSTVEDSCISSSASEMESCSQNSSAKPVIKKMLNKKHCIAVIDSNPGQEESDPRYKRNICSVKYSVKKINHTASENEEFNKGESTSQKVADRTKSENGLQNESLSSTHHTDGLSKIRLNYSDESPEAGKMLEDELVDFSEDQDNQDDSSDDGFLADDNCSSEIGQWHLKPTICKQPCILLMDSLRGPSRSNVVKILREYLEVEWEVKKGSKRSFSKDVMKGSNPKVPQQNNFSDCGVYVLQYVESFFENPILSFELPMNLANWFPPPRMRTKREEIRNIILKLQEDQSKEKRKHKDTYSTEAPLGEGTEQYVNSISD
# SENP8 block-2: SENP8 protease inhibition. purified SENP8, Z-RLRGG-aminoluciferin cleavage, luminescence. 1.2% of 330,000 active. AID 2540. inhibition, % at 10 µM. Q96LD8; in the data active = inhibition above about 50%
# HSP90 refold inh: inhibitors of HSP90 luciferase refolding in rabbit reticulocyte lysate; luciferase refolding luminescence, 3 h; inhibition, % at 5.6 µM; 0.91% of 290,000 active;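 active = inhibition above the screen-wide mean plus 3 SD, computed separately per campaign, cut at about 16% in these data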;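 note: 0% = DMSO wells and 100% = 60 µM geldanamycin wells; inhibitors lower the luminescence because luciferase stays unfolded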
# HSP90 inh confirm: confirmation of HSP90 inhibitors. shares compounds with HSP90 refold inh. rabbit reticulocyte lysate, luciferase refolding luminescence, 3 h. inhibition, % at 5.9 µM. 64% of 2,300 active; in the data active = inhibition above about 18%;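 note: 0% = vehicle wells and 100% = reference inhibitor wells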
# luciferase ctr: firefly luciferase inhibition, HSP90 counter-screen | shares compounds with HSP90 refold inh | purified native firefly luciferase, luminescence | inhibition, % at 5.9 µM | 48% of 2,300 active;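 active = inhibition above the mean inhibition of all tested sample wells plus 3 SD, cut at about 10% in these data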;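 note: 0% = DMSO with luciferase and 100% = wells lacking luciferase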
# Starred values were filed as active, the others as inactive; · = not tested or not shown. Compounds with a hit are over-represented: about 2.9% of the library has one in this group of screens.
SMILES,SENP8 block-1,SENP1 inh,SENP7 block,SENP6 block,SENP8 block-2,HSP90 refold inh,HSP90 inh confirm,luciferase ctr
O=C(O)C1CCCCC1C(=O)Nc1ccc2c(c1)OCCO2 (centres undefined),13,0,6,-2,2,29*,2,6
NC(CCCCc1ccccc1)c1cccc2ccccc12 (centres undefined),·,·,-1,-18,-10,·,·,·
CCNC(=S)NS(=O)(=O)c1ccc(Cl)cc1,15,1,-7,-1,-8,-1,·,·
O=C1CC(Cc2ccc(Br)cc2)C(=O)N1c1ccccc1 (centres undefined),14,3,-6,-29,-2,-1,·,·
O=C(Nc1ccccc1)Nc1ccc(Br)cc1F,11,-1,28,13,10,-2,·,·
Oc1ccc(C=NNc2ccccn2)c(O)c1,-3,1,·,·,·,·,·,·
CCSc1nnc(NC(=O)c2cccnc2Cl)s1,6,-2,-2,26,-13,1,·,·
Cc1ccc(S(=O)(=O)NCCCNS(=O)(=O)c2ccccc2)cc1,5,0,-1,-33,-5,25*,-7,-8
O=C(Cc1ccccc1[N+](=O)[O-])OCC(=O)N1CCN(c2ccccc2)CC1,-9,2,-8,-4,14,·,·,·
O=C(NCCc1ccccc1)c1ccccc1NC(=O)C1CCCCC1C(=O)O (centres undefined),·,·,-4,17,4,47*,2,-9
Cn1c(NCCc2ccncc2)nc2cc(-c3ccsc3)sc2c1=O,-65,2,·,·,·,·,·,·
COc1ccc(OCc2cc(C(=O)O)c(C)o2)cc1,·,·,92*,92*,89*,55*,63*,28*
O=C1Nc2ccccc2N(O)N1c1cc(-c2ccccc2Cl)no1,27,2,9,-47,-9,8,·,·
CC(C)n1cc(CN2CCCC(C(=O)Nc3cccc(-c4cc5ccccc5[nH]4)c3)C2)cn1 (centres undefined),-418,-3,-5,5,-7,18*,11,-6
CCOC(=O)N1N=C(c2ccc(C)cc2)CC1(O)C(F)(F)F (centres undefined),10,0,0,8,-4,20*,48*,43*
Cc1c(NC(=O)CSc2ccc3ccccc3n2)c(=O)n(-c2ccccc2)n1C,16,-1,5,6,-3,·,·,·
O=C1c2ccccc2C(=O)c2c1ccc1c(=O)n(C3CCCCC3)[nH]c21,33,-3,-3,17,-8,6,·,·
Cc1ccc(NCC(=O)c2ccccc2)cc1Cl,23,3,-4,27,2,-1,·,·
O=c1cc(-c2ccccc2)[nH][nH]1,-22,2,0,-29,2,40*,-9,-11
O=C(Nc1cccc([N+](=O)[O-])c1)c1ccc([N+](=O)[O-])o1,38,0,·,·,·,·,·,·
CCOc1cc(CN2CCN(CCc3ccccc3)C(CCO)C2)ccc1OC (centres undefined),1,2,-7,-21,-9,27*,-3,-6
O=[N+]([O-])c1ccc(N=Nc2ncc[nH]2)cc1,31,14,-5,11,-1,55*,57*,-18
O=C(O)c1cccc(NC(=S)NC(NC(=O)c2cccc([N+](=O)[O-])c2)C(Cl)(Cl)Cl)c1 (centres undefined),13,0,1,-19,-5,29*,75*,3
CCc1nnc(NC(=O)c2ccc(OC)cc2OC)s1,-3,0,-1,-24,-14,21*,47*,43*
Cc1ccc(C(=O)c2coc3c2C(=O)C(=O)c2ccccc2-3)cc1,56*,3,-2,23,3,5,·,·
Cc1ccccc1NC1=C/C(=N\S(=O)(=O)c2cccs2)c2ccccc2C1=O,99*,4,89*,86*,90*,35*,91*,-2
O=C(Nc1ccncc1)c1ccc2c(c1)OCCO2,11,1,-5,4,-9,0,·,·

# Source: PubChem BioAssay (several laboratories)
